In general, Ki refers to a measure of affinity in units of concentration, obtained from inhibition or displacement.

For 35 compounds, Ki results are on record in ChEMBL document CHEMBL1153881, “The influence of an ethylene spacer on the 5-HT(1A) and 5-HT(2A) receptor affinity of arylpiperazine derivatives of amides with N-acylated amino acids and 3-differently substituted pyrrolidine-2,5-diones” (Eur J Med Chem, 2009).

The target in experiment [1] is T1, 5-hydroxytryptamine receptor 1A (Rattus norvegicus, UniProt P19327).
T1 sequence (P19327 whole entry): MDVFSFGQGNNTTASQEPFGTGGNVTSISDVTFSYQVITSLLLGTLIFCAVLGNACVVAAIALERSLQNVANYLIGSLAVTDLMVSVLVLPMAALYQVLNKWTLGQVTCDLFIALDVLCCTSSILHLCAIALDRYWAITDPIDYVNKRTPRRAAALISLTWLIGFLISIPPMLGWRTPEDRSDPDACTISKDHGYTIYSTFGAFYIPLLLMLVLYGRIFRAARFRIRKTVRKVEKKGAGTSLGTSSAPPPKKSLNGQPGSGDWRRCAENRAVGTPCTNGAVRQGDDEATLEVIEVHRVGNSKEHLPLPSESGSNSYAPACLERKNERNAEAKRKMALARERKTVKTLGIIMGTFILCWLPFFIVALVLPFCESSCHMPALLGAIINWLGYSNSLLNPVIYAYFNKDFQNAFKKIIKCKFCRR
The experiment is described as follows: Displacement of [3H]8-OH-DPAT from 5HT1A receptor in rat hippocampal membrane. The class given is cell membranes, Hippocampus. The essentials: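 Native receptor in rat hippocampal membranes, labelled with [3H]-8-OH-DPAT (170 Ci/mmol) and displaced by the compounds, which were tested without further purification. Screening used two compound concentrations. Full binding curves used 7–9 concentrations, each run in triplicate, and Ki was derived from inhibition of binding.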

In experiment [2] the target is 5-hydroxytryptamine receptor 2A (Rattus norvegicus, UniProt P14842). The experiment is described as follows: Displacement of [3H]ketanserin from 5HT2A receptor in rat cortical membrane. Type of experiment: cell membranes.
Sequence of 5-hydroxytryptamine receptor 2A (P14842 whole entry): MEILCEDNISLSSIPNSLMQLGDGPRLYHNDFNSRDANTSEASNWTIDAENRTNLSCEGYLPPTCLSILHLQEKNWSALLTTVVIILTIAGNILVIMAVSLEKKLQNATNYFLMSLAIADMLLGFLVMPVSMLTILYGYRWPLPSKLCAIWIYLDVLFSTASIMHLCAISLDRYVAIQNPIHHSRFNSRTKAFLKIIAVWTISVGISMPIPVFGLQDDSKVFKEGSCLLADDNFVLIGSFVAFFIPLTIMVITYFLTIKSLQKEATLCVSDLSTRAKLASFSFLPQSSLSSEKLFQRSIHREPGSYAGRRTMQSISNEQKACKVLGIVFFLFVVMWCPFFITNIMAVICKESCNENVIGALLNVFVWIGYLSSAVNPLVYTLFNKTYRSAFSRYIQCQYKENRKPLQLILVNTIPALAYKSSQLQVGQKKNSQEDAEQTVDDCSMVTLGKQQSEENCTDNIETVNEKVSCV

Take `COc1ccccc1N1CCN(CCCCNC(=O)[C@@H]2CCC(=O)N2C(=O)C2CCCCC2)CC1`: affinity in experiment [1] was put at a Ki of 17 nM.

As for `COc1ccccc1N1CCN(CCCCNC(=O)[C@@H]2CCCN2C(=O)C2CCCCC2)CC1`, the figures for the inhibition constant Ki in experiment [2] and in experiment [1] were 990 nM and 19 nM, respectively.

As for `COc1ccccc1N1CCN(CCCN2C(=O)C[C@H](NC(C)=O)C2=O)CC1`, the affinity in experiment [1] corresponds to a Ki of 480 nM.

Consider `COc1ccccc1N1CCN(CCCN2C(=O)C[C@H](NC(=O)CC3CC4CCC3C4)C2=O)CC1` (stereo partly drawn), for which affinity in experiment [1] was put at a Ki of 40 nM.

In experiment [1], `COc1ccccc1N1CCN(CCCN2C(=O)C[C@H](NC(=O)C34CC5CC(CC(C5)C3)C4)C2=O)CC1` came in with a Ki of 63 nM.

`COc1ccccc1N1CCN(CCCCN2C(=O)C[C@H](NC(C)=O)C2=O)CC1`: in experiment [1], the Ki stood at 69 nM.

Consider `COc1ccccc1N1CCN(CCCN2C(=O)C[C@H](NC(=O)C3CCCCC3)C2=O)CC1`, for which the Ki in experiment [1] stood at 230 nM.

In the case of `COc1ccccc1N1CCN(CCCCNC(=O)[C@@H]2CCCN2C(=O)C23CC4CC(CC(C4)C2)C3)CC1`, the Ki in experiment [2] was found to be 503 nM; in experiment [1] it was 3 nM.

For `COc1ccccc1N1CCN(CCN2C(=O)C[C@H](NC(=O)C34CC5CC(CC(C5)C3)C4)C2=O)CC1`, the inhibition constant (Ki) in experiment [2] came to 4800 nM; in experiment [1] it was 579 nM.

Consider `COc1ccccc1N1CCN(CCN2C(=O)CCC2=O)CC1`, for which the values for the Ki in experiment [2] and in experiment [1] were 17600 nM and 2090 nM, respectively.

In the case of `O=C1CCC(=O)N1CCN1CCN(c2cccc(Cl)c2)CC1`, the Ki in experiment [2] came to 2120 nM; in experiment [1] it was 3670 nM.

`COc1ccccc1N1CCN(CCN2C(=O)C[C@H](NC(=O)C3CCCCC3)C2=O)CC1`: the values for the Ki in experiment [2] and in experiment [1] were 7340 nM and 7440 nM, respectively.

For the compound `COc1ccccc1N1CCN(CCCNC(=O)[C@@H]2CCCN2C(C)=O)CC1`, the values for the Ki in experiment [2] and in experiment [1] were 3140 nM and 580 nM, respectively.

For `COc1ccccc1N1CCN(CCNC(=O)[C@@H]2CCC(=O)N2C(=O)C2CCCCC2)CC1`, the Ki was 14900 nM in experiment [2] and 1000 nM in experiment [1].

As for `O=C(NCCCN1CCN(c2cccc(Cl)c2)CC1)[C@@H]1CCC(=O)N1C(=O)C1CCCCC1`, the Ki turned out to be 800 nM in experiment [2] and 1730 nM in experiment [1].

For the compound `O=C(N[C@H]1CC(=O)N(CCN2CCN(c3cccc(Cl)c3)CC2)C1=O)c1ccccc1`, the Ki in experiment [2] turned out to be 1740 nM; in experiment [1], 10000 nM.

Consider `COc1ccccc1N1CCN(CCN2C(=O)CC(NC(C)=O)C2=O)CC1` (stereo not drawn), for which the Ki in experiment [2] turned out to be 5680 nM; in experiment [1], 7590 nM.

With `COc1ccccc1N1CCN(CCNC(=O)[C@@H]2CCCN2C(=O)C23CC4CC(CC(C4)C2)C3)CC1`, the Ki in experiment [2] is 1920 nM; in experiment [1] it was 350 nM.

With `O=C(N[C@H]1CC(=O)N(CCCN2CCN(c3cccc(Cl)c3)CC2)C1=O)C1CCCCC1`, the Ki in experiment [2] is 92 nM; in experiment [1] it was 360 nM.

Turning to `O=C(N[C@H]1CC(=O)N(CCN2CCN(c3cccc(Cl)c3)CC2)C1=O)C1CCCCC1`, the inhibitory constant (Ki) in experiment [2] was determined as 1410 nM; in experiment [1], 3780 nM.

Regarding `COc1ccccc1N1CCN(CCNC(=O)[C@@H]2CCC(=O)N2C(=O)c2ccccc2)CC1`, the Ki in experiment [2] was found to be 8710 nM; in experiment [1], 1510 nM.

With `O=C(NCCN1CCN(c2cccc(Cl)c2)CC1)[C@@H]1CCCN1C(=O)c1ccccc1`, the Ki in experiment [2] is 1300 nM; in experiment [1], 1950 nM.

Regarding `COc1ccccc1N1CCN(CCNC(=O)[C@@H]2CCCN2C(C)=O)CC1`, the Ki in experiment [2] was determined as 8600 nM; in experiment [1], 6600 nM.

With `O=C(NCCCCN1CCN(c2cccc(Cl)c2)CC1)[C@@H]1CCCN1C(=O)c1ccccc1`, the Ki in experiment [2] turned out to be 128 nM; in experiment [1] it was 78 nM.

As for `O=C1CC(C2CCCCC2)C(=O)N1CCN1CCN(c2cccc(Cl)c2)CC1` (stereo not drawn), the values for the Ki in experiment [2] and in experiment [1] were 137 nM and 227 nM, respectively.

On to `O=C(NCCCCN1CCN(c2cccc(Cl)c2)CC1)[C@@H]1CCC(=O)N1C(=O)C1CCCCC1`, for which the Ki stood at 163 nM in experiment [2] and 111 nM in experiment [1].

In turn, `COc1ccccc1N1CCN(CCCNC(=O)[C@@H]2CCC(=O)N2C(=O)c2ccccc2)CC1` had a Ki in experiment [1] of 390 nM.

Take `O=C(NCCN1CCN(c2cccc(Cl)c2)CC1)[C@@H]1CCCN1C(=O)C1CCCC1`: the inhibition constant Ki in experiment [2] was determined as 357 nM; in experiment [1], 2010 nM.

As for `COc1ccccc1N1CCN(CCN2C(=O)C[C@H](NC(=O)CC3CC4CCC3C4)C2=O)CC1` (stereo partly drawn), the values for the Ki in experiment [2] and in experiment [1] were 12400 nM and 497 nM, respectively.

Take `COc1ccccc1N1CCN(CCNC(=O)[C@@H]2CCCN2C(=O)C2CCCCC2)CC1`: the values for the Ki in experiment [2] and in experiment [1] were 2330 nM and 3550 nM, respectively.

`O=C1CC2(CCCCC2)C(=O)N1CCN1CCN(c2cccc(Cl)c2)CC1`: the Ki in experiment [2] was found to be 15 nM; in experiment [1], 4.3 nM.

With `COc1ccccc1N1CCN(CCN2C(=O)CC(C3CCCCC3)C2=O)CC1` (stereo not drawn), the figures for the Ki in experiment [2] and in experiment [1] were 868 nM and 24 nM, respectively.

In the case of `O=C(NCCN1CCN(c2cccc(Cl)c2)CC1)[C@@H]1CCC(=O)N1C(=O)C1CCCCC1`, the Ki in experiment [2] is 3260 nM; in experiment [1], 8520 nM.

For `O=C(N[C@H]1CC(=O)N(CCCCN2CCN(c3cccc(Cl)c3)CC2)C1=O)c1ccccc1`, the Ki in experiment [2] worked out at 75 nM; in experiment [1], 41 nM.

Regarding `COc1ccccc1N1CCN(CCN2C(=O)CC3(CCCCC3)C2=O)CC1`, the figures for the inhibition constant Ki in experiment [2] and in experiment [1] were 254 nM and 5.7 nM, respectively.
